Measurements from ChEMBL document CHEMBL1667759, “Molecular modeling study and synthesis of quinazolinone-arylpiperazine derivatives as α1-adrenoreceptor antagonists” (Eur J Med Chem, 2011).
Where a name gives a salt, the structure may show the parent alone.

Legend:
Type in all cases: functional
Felis catus [1] = experiment: Hypotensive activity in normotensive cat assessed as reduction in systolic blood pressure at 500 mg/kg, iv; conditions: Artery
Procedure, shortened: (§1)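 Male cats (2e3 kg), acclimatized 7 days at 22 °C with 12 h light/dark cycle; groups of six. Single 500 mg/kg dose injected via femoral vein, flushed with 1 mL saline. Systolic and diastolic pressure recorded with mercury manometer on smoked kymograph; mean ± SD and % change versus control, significance by one-way ANOVA at P < 0.05. Experiments run 8–10 a.m.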

Felis catus [2] = experiment: Hypotensive activity in normotensive cat assessed as reduction in diastolic blood pressure at 500 mg/kg, iv; conditions: Artery; procedure, shortened: as §1
Rattus norvegicus = species on record: Rattus norvegicus; experiment: Vasodilatory activity in Wistar rat aortic rings without endothelium assessed as reduction in norepinephrine hydrochloride-induced vasoconstriction; conditions: Wister, Aorta
Procedure, shortened: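 Thoracic aortic rings from male Wister rats (250e350 g), killed by cervical dislocation and bleeding after light ether anaesthesia. Contraction to norepinephrine hydrochloride (10^-6 M) measured before and after increasing compound concentrations; compounds dissolved in DMSO (0.01 M stock), with DMSO-alone controls. IC50 = concentration giving 50% reduction of maximal NE contracture, derived by best-fit line.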

IC50 (Rattus norvegicus)	SMILES	inhibition in vivo at 500 mg/kg (Felis catus [1])	inhibition in vivo at 500 mg/kg (Felis catus [2])
–	COc1cc2nc(C)n(NC(=O)CCN3CCN(c4ccc([N+](=O)[O-])cc4)CC3)c(=O)c2cc1OC	5%	6.82%
–	CCOC(=O)c1nc2cc(OC)c(OC)cc2c(=O)n1NC(=O)CN1CCN(c2ccccc2OC)CC1	2.22%	4.02%
–	COc1cc2nc(C)n(NC(=O)CN3CCN(c4ccccc4OC)CC3)c(=O)c2cc1OC	3.13%	2.78%
201 µM	COc1cc2nc(C)n(NC(=O)CCN3CCN(c4ccccc4OC)CC3)c(=O)c2cc1OC	42.2%	40%
–	COc1cc2nc(C)n(NC(=O)CCN3CCN(c4ccccc4)CC3)c(=O)c2cc1OC	15.6%	13.9%
400 µM	CCOC(=O)c1nc2cc(OC)c(OC)cc2c(=O)n1NC(=O)CCN1CCN(c2ccccc2OC)CC1	12.4%	13.9%
–	COc1cc2nc(C)n(NC(=O)CCN3CCN(C(=O)c4ccco4)CC3)c(=O)c2cc1OC	9.38%	11.1%
–	COc1ccccc1N1CCN(CC(=O)Nn2c(C)nc3ccccc3c2=O)CC1	0%	0%
487 µM	COc1cc2nc(N3CCN(C(=O)c4ccco4)CC3)nc(N)c2cc1OC [PRAZOSIN HYDROCHLORIDE]	29%	29%
303 µM	COc1ccccc1N1CCN(Cc2nc3ccccc3c(=O)[nH]2)CC1	23.7%	21.7%
